From PMC8163102 (Angewandte Chemie (International ed. in English), 2020)

Columns and labels:
[1] = tested on: 4T1 murine breast cancer lysates; experiment: Cleavage of ACC peptide substrates in tumor lysate; format: biochemical, mouse; conditions: E64 10 μM preincubation, 4T1 lysate, acidic pH; Fig. 1D
How it was run: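 ACC-reporter peptide substrates were added to 4T1 murine breast cancer lysate at acidic pH, with or without prior preincubation with the cysteine cathepsin inhibitor E64 (10 μM). Cleavage velocity was plotted as mean ± SD, n=3.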

immortalized macrophages = experiment: Probe activation in cells by flow cytometry; format: cell-based; conditions: E64d pretreatment; Fig. S4

Compound	Effect of preincubation with the inhibitor on cleavage of ACC substrates 1-3 [1]	Effect of inhibitor pretreatment on labelling of cells by probe 5 (immortalized macrophages)
CC(C)C[C@H](NC(=O)[C@H]1O[C@@H]1C(=O)O)C(=O)NCCCCN=C(N)N [E64]	fully abrogated cleavage	
CCOC(=O)[C@H]1O[C@@H]1C(=O)N[C@@H](CC(C)C)C(=O)NCCC(C)C [E64d]		strongly diminished labelling
